{"source": "ChEMBL document CHEMBL4219235", "about": "“Novel fatty acid chain modified GLP-1 derivatives with prolonged in vivo glucose-lowering ability and balanced glucoregulatory activity” (Bioorg Med Chem, 2018)", "key": {"Mus musculus [1]": {"tested_on": "Mus musculus", "assay": "Antidiabetic activity in STZ/diet-induced obese C57BL/6 mouse assessed as reduction in size of white adipocytes at 25 nmol/kg, ip administered daily for 4 weeks measured post last dose", "type": "functional, organism-based"}, "Rattus norvegicus": {"tested_on": "Rattus norvegicus", "assay": "Antidiabetic activity in Sprague-Dawley rat assessed as time required to increase in plasma insulin level at 25 nmol/kg, ip treated 30 mins prior to glucose challenge by ELISA", "type": "functional", "outline": "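Male SD rats (200–250 g), fasted 12 h, n = 6/group, received 25 nmol/kg i.p. or saline 30 min before an oral glucose load (10 g/kg, set as 0 min). EDTA plasma insulin was measured by rat insulin ELISA.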"}, "INS1": {"tested_on": "INS1", "assay": "Cytoprotective activity against STZ-induced oxidative stress in rat INS-1 cells assessed as cell death at 10 to 100 nM after 24 hrs by MTT assay (reference value: 45%)", "type": "functional"}, "Mus musculus [2]": {"tested_on": "Mus musculus", "assay": "Antidiabetic activity in STZ/diet-induced obese C57BL/6 mouse assessed as reduction in food intake at 25 nmol/kg, ip measured after 6 hrs relative to control", "type": "functional", "design": "scale not given: the % may be the effect or the level left", "outline": "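Acute study in fasted mice given an i.p. dose; food intake was measured at 6 h after administration.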"}, "Mus musculus [3]": {"tested_on": "Mus musculus", "assay": "Antidiabetic activity in STZ-induced diabetic Kunming mouse model assessed as reduction in HbA1c level at 25 nmol/kg, ip administered once daily for 3 weeks measured at post last dose by Beckman coulter based method", "type": "functional, organism-based", "outline": "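STZ diabetes induced with 40 mg/kg/day i.p. for 5 consecutive days after overnight fasting. Mice with fasting glucose ≥11.1 mM were grouped by matched body weight and dosed 25 nmol/kg i.p. once daily for 3 weeks; saline served as control. Fasting plasma glucose was measured every five days, and HbA1c at day 24; n = 6/group.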"}, "Mus musculus [4]": {"tested_on": "Mus musculus", "assay": "Antidiabetic activity in STZ/diet-induced obese C57BL/6 mouse assessed as reduction in body weight gain at 25 nmol/kg, ip administered daily for 4 weeks measured daily during compound dosing", "type": "functional, organism-based", "outline": "(§1)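 Male C57BL/6J DIO mice on high-fat diet were treated for 4 weeks with saline as control; LFD-fed mice (n = 6/group) were used as normal reference. Water intake, food intake and body weight were recorded daily. Terminal serum leptin and adiponectin were measured by ELISA. TC, TG, HDL, LDL, ALT and AST were measured on a clinical chemistry analyzer.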"}, "Mus musculus [5]": {"tested_on": "Mus musculus", "assay": "Antidiabetic activity in STZ-induced diabetic Kunming mouse model assessed as increase in islet beta-cell area 25 nmol/kg, ip administered once daily for 3 weeks measured post last dose by hematoxylin and eosin staining based assay", "type": "functional, organism-based", "outline": "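STZ-diabetic mice were dosed 25 nmol/kg i.p. once daily; normal mice and saline-treated mice served as references. After 21 days the pancreas was fixed, sectioned at 5 µm and stained with H&E. Islet area was measured by manually tracing the islet perimeter; n = 6/group.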"}, "Mus musculus [6]": {"tested_on": "Mus musculus", "assay": "Antidiabetic activity in STZ/diet-induced obese C57BL/6 mouse assessed as reduction in serum ALT level at 25 nmol/kg, ip administered daily for 4 weeks measured post last dose", "type": "functional, organism-based", "outline": "as §1"}, "Mus musculus [7]": {"tested_on": "Mus musculus", "assay": "Antidiabetic activity in STZ/diet-induced obese C57BL/6 mouse assessed as increase in serum adiponectin level at 25 nmol/kg, ip administered daily for 4 weeks measured post last dose", "type": "functional, organism-based", "outline": "as §1"}, "Mus musculus [8]": {"tested_on": "Mus musculus", "assay": "Antidiabetic activity in STZ/diet-induced obese C57BL/6 mouse assessed as reduction in cumulative food intake at 25 nmol/kg, ip administered daily for 4 weeks measured daily during compound dosing relative to control", "type": "functional", "design": "scale not given: the % may be the effect or the level left", "outline": "as §1"}, "Mus musculus [9]": {"tested_on": "Mus musculus", "assay": "Hypoglycemic activity in STZ-induced diabetic Kunming mouse model assessed as reduction in glucose AUC (0 to 36 hrs) at 150 nmol/kg, ip administered as single dose", "type": "functional, organism-based", "outline": "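Non-fasted STZ-diabetic Kunming mice with free access to food and water received a single i.p. injection (25 or 150 nmol/kg) or saline; n = 6/group. Blood glucose was followed over time. Euglycemic duration was defined as time below 8.35 mmol/L, and glucose AUC0–36h was calculated.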"}}, "note": "Calls of active or inactive are those of the source."}
{"smiles": "CC[C@H](C)[C@H](NC(=O)[C@H](Cc1ccccc1)NC(=O)[C@H](CCC(=O)O)NC(=O)[C@H](CCCCN)NC(=O)[C@H](C)NC(=O)[C@H](C)NC(=O)[C@H](CCC(N)=O)NC(=O)CNC(=O)[C@H](CCC(=O)O)NC(=O)[C@H](CC(C)C)NC(=O)[C@H](Cc1ccc(O)cc1)NC(=O)[C@H](CO)NC(=O)[C@H](CO)NC(=O)[C@@H](NC(=O)[C@H](CC(=O)O)NC(=O)[C@H](CO)NC(=O)[C@@H](NC(=O)[C@H](Cc1ccccc1)NC(=O)[C@@H](NC(=O)CNC(=O)[C@H](CCC(=O)O)NC(=O)CNC(=O)[C@@H](N)Cc1cnc[nH]1)[C@@H](C)O)[C@@H](C)O)C(C)C)C(=O)N[C@@H](C)C(=O)N[C@@H](Cc1c[nH]c2ccccc12)C(=O)N[C@@H](CC(C)C)C(=O)N[C@H](C(=O)N[C@@H](CCCCN)C(=O)NCC(=O)N[C@@H](CCCNC(=N)N)C(=O)N[C@@H](CSC1CC(=O)N(CCCCCCCCCCCC(=O)O)C1=O)C(N)=O)C(C)C", "note": "(stereo partly specified)", "values": [{"measurement": "Activity", "setting": "Mus musculus [1]", "result": "Active"}, {"measurement": "Time", "setting": "Rattus norvegicus", "result": "15 to 60", "unit": "min"}, {"measurement": "Activity", "setting": "INS1", "result": 21.9, "unit": "%"}, {"measurement": "Activity", "setting": "Mus musculus [2]", "result": "<=34.5%"}, {"measurement": "Activity", "setting": "Mus musculus [3]", "result": "Active"}, {"measurement": "Activity", "setting": "Mus musculus [4]", "result": "Active"}, {"measurement": "Activity", "setting": "Mus musculus [5]", "result": "Active"}, {"measurement": "Activity", "setting": "Mus musculus [6]", "result": "Active"}, {"measurement": "Activity", "setting": "Mus musculus [7]", "result": "Active"}, {"measurement": "Activity", "setting": "Mus musculus [8]", "result": 24.9, "unit": "%"}, {"measurement": "Activity", "setting": "Mus musculus [9]", "result": "Active"}]}
